The values below come from ChEMBL document CHEMBL1926596, “Synthesis and antimalarial evaluation of novel isocryptolepine derivatives” (Bioorg Med Chem, 2011).

Structures can show the parent of a compound that is named as a salt.

In data set [1] the test system is Plasmodium falciparum. In words: Antimalarial activity against Plasmodium falciparum K1. The data set is classed as functional, organism-based.
The subject of data set [2] is Plasmodium falciparum. In words: Antimalarial activity against chloroquine-resistant Plasmodium falciparum W2mef infected in human erythrocytes assessed as inhibition of [3H]hypoxanthine incorporation after 48 hrs by beta liquid scintillation counting method. The data set is classed as functional, organism-based. The method, boiled down:
(§1)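 Hydrochloride salts, from DMSO/water stocks (final DMSO <0.05%), added in triplicate to parasites cultured in RPMI 1640 HEPES with L-glutamine, gentamicin, hypoxanthine and 10% pooled human plasma at 37 °C under 3–9% oxygen. Radiolabel was added, then 48 h incubation, freeze-thaw, filtermat harvest and scintillation counting. Uninfected and infected drug-free controls were included. IC50 came from nonlinear regression of log-dose–response curves, with at least 3 separate runs.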

Data set [3] is described as follows: Selectivity index, ratio of IC50 for mouse 3T3 cells to IC50 for chloroquine-resistant Plasmodium falciparum W2mef. It is filed as toxicity, cell-based, NIH3T3. The following applies: read-out: Ratio IC50. The method, boiled down: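 The ratio uses the W2mef antiplasmodial IC50 and the IC50 in 3T3 mouse embryonic fibroblasts. Cells were seeded 24 h earlier at 7500/well on 1% gelatine, 37 °C, 5% CO2. Serial dilutions were added in quadruplicate with a vehicle control for 48 h. MTT (1 mg/mL, 60 min, 37 °C) was solubilised in DMSO and read at 595 nm. IC50 came from nonlinear regression after DMSO correction, with at least 3 runs.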

The next data set deals with NIH3T3. In words: Cytotoxicity against mouse 3T3 cells after 48 hrs by MTT assay. It is filed as cell-based. As to conditions: NIH3T3, 48 h. In outline:
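Cells seeded at 7500 per well on 1% gelatine-coated plates 24 h before testing (37 °C, 5% CO2, humidified). Test agents given as hydrochloride salts in DMSO/water stocks, diluted in RPMI, serially diluted, added in quadruplicate, with vehicle and drug-free controls. After 48 h, MTT (1 mg/mL in RPMI) for 60 min, DMSO solubilisation, absorbance 595 nm. At least three separate runs; IC50 by non-linear regression after DMSO correction.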
(In general: Tetrazolium assays rely on reduction of a dye to a coloured formazan, in cell work by metabolically active cells.)

Data set [4] relates to Plasmodium falciparum. In words: Antimalarial activity against chloroquine-sensitive Plasmodium falciparum 3D7 infected in human erythrocytes assessed as inhibition of [3H]hypoxanthine incorporation after 48 hrs by beta liquid scintillation counting method. It is filed as functional, organism-based. The method, boiled down:
as §1

Compound `Cn1c2c3cc(Br)ccc3nc-2cc2cc(Br)ccc21` showed an IC50 in the data set with Plasmodium falciparum [1] of 49 nM.
With `Cc1cc2nc3c4ccccc4n(C)cc-3c2cc1Br`, the values for the IC50 in the data set on Plasmodium falciparum [2], in the data set with NIH3T3 and in the data set on Plasmodium falciparum [4] were 131 nM, 2500 nM and 62 nM, respectively. The selectivity ratio in data set [3] came to 19.
`Cn1cc2c3ccccc3nc-2c2ccccc21` [ISOCRYPTOLEPINE HYDROCHLORIDE]: the IC50 in the data set with Plasmodium falciparum [2] came to 1180 nM; in the data set on NIH3T3, 2190 nM; with Plasmodium falciparum [4], 665 nM. The selectivity ratio in data set [3] was found to be 1.9.
`CCN(CC)CCCC(C)Nc1ccnc2cc(Cl)ccc12` (centres undefined) [CHLOROQUINE] yielded an IC50 with NIH3T3 of 72000 nM.
For the compound `Cn1cc2c3cc(Br)ccc3nc-2c2ccc(Cl)cc21`, the 50% inhibitory concentration (IC50) with Plasmodium falciparum [2] was 100 nM; in the data set on NIH3T3, 2640 nM; with Plasmodium falciparum [4], 50 nM. Further, the selectivity ratio in data set [3] was determined as 26.
As to `Cc1ccc2c3cn(C)c4ccccc4c-3nc2c1`, the figures for the IC50 in the data set with Plasmodium falciparum [2], in the data set with NIH3T3 and with Plasmodium falciparum [4] were 760 nM, 2070 nM and 448 nM, respectively. The selectivity ratio in data set [3] came to 2.7.
In the case of `Cn1cc2c3ccccc3nc-2c2ccc(Cl)cc21`, the figures for the IC50 in the data set with Plasmodium falciparum [2], with NIH3T3 and with Plasmodium falciparum [4] were 316 nM, 2260 nM and 130 nM, respectively. The selectivity ratio in data set [3] is 7.3.
As to `CCCCN(CCCC)CC(O)c1cc(Cl)cc2c1-c1ccc(Cl)cc1/C2=C/c1ccc(Cl)cc1` (centres undefined) [LUMEFANTRINE], the half-maximal inhibitory concentration (IC50) in the data set with Plasmodium falciparum [2] came to 56 nM.
As for `Cn1cc2c3cc(Br)ccc3nc-2c2cc(Cl)ccc21`, the IC50 came to 85 nM in the data set on Plasmodium falciparum [2], 9000 nM in the data set with NIH3T3 and 57 nM in the data set with Plasmodium falciparum [4]. For the same compound, the selectivity ratio in data set [3] was found to be 106.
As to `Cn1cc2c3cc(Br)ccc3nc-2c2cc(Br)ccc21`, the IC50 in the data set on Plasmodium falciparum [2] was 112 nM; in the data set with NIH3T3, 2580 nM; with Plasmodium falciparum [4], 127 nM. The selectivity ratio in data set [3] was 23.
`Cn1cc2c3cc(Br)ccc3nc-2c2ccccc21`: the concentration for half-maximal inhibition (IC50) was determined as 184 nM in the data set with Plasmodium falciparum [2], 1970 nM with NIH3T3 and 85 nM in the data set with Plasmodium falciparum [4]. Also, in data set [3], the selectivity ratio worked out at 11.
On the same counts, the results for `Cn1cc2c3cc(Cl)ccc3nc-2c2ccccc21` are 218 nM, 2100 nM, 117 nM and 9.6.

What is called IC50 is the concentration needed to halve the response being measured.
